ChEMBL document CHEMBL4138228, “Substituted carbamothioic amine-1-carbothioic thioanhydrides as novel trichomonicidal fungicides: Design, synthesis, and biology” (Eur J Med Chem, 2018)
In brackets after ≈: the same amount, converted by molar mass.

Key:
Candida albicans [1] = assay: Antifungal activity against Candida albicans ATCC 66027 after 48 hrs by broth microdilution method; type: functional; conditions: ATCC 66027, 48 h
Procedure, shortened: (§1)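 Broth microdilution per NCCLS guidelines in MOPS-buffered RPMI 1640; starting inoculum 1-5 x 10^3 CFU/mL; plates incubated at 35 °C; MIC recorded after 48 h; fluconazole as reference; experiments repeated three times.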

Candida parapsilosis = assay: Antifungal activity against Candida parapsilosis ATCC 22019 after 48 hrs by broth microdilution method; type: functional; conditions: Lodderomyces parapsilosis, ATCC 22019, 48 h; procedure, shortened: as §1
[2] = Selectivity index, ratio of IC50 for human HeLa cells to MIC for metronidazole-resistant Trichomonas vaginalis CDC085 ATCC 50143; type: toxicity; conditions: read-out: Selectivity Index
Sporothrix schenckii = assay: Antifungal activity against Sporothrix schenckii after 48 hrs by broth microdilution method; type: functional; procedure, shortened: as §1
Candida albicans [3] = assay: Antifungal activity against Candida albicans ATCC 10231 after 48 hrs by broth microdilution method; type: functional; conditions: ATCC 10231, 48 h; procedure, shortened: as §1
Nakaseomyces glabratus = assay: Antifungal activity against Candida glabrata ATCC 2001 after 48 hrs by broth microdilution method; type: functional; conditions: ATCC 2001, 48 h; procedure, shortened: as §1
Trichomonas vaginalis [4] = assay: Antitrichomonas activity against metronidazole-resistant Trichomonas vaginalis CDC085 ATCC 50143 assessed as decrease in cell viability after 48 hrs by trypan blue exclusion method; type: functional; conditions: CDC085 ATCC 50143, 48 h
Candida albicans [5] = assay: Antifungal activity against Candida albicans ATCC 14053 after 48 hrs by broth microdilution method; type: functional; conditions: ATCC 14053, 48 h; procedure, shortened: as §1
Candida albicans [6] = assay: Antifungal activity against Candida albicans MTCC 183 after 48 hrs by broth microdilution method; type: functional; conditions: MTCC 183, 48 h; procedure, shortened: as §1
Trichomonas vaginalis [7] = assay: Potency index, ratio of metronidazole MIC to test compound MIC for metronidazole-resistant Trichomonas vaginalis CDC085 ATCC 50143; type: functional
[8] = tested on: Trichophyton mentagrophytes; assay: Antifungal activity against Trichophyton mentagrophytes after 48 hrs by broth microdilution method; type: functional; procedure, shortened: as §1
HeLa = assay: Cytotoxicity against human HeLa cells after 24 hrs by MTT assay; type: cell-based
Candida albicans [9] = assay: Antifungal activity against Candida albicans patient isolate after 48 hrs by broth microdilution method; type: functional; procedure, shortened: as §1
Trichomonas vaginalis [10] = assay: Antitrichomonas activity against metronidazole-susceptible Trichomonas vaginalis assessed as decrease in cell viability after 48 hrs by trypan blue exclusion method; type: functional
[11] = Selectivity index, ratio of IC50 for human HeLa cells to MIC for metronidazole-susceptible Trichomonas vaginalis; type: toxicity; conditions: read-out: Selectivity Index
Cryptococcus neoformans = assay: Antifungal activity against Cryptococcus neoformans after 48 hrs by broth microdilution method; type: functional; procedure, shortened: as §1

| Compound | MIC (Candida albicans [1]) [µM] | MIC (Candida parapsilosis) [µM] | selectivity ratio [2] | MIC (Sporothrix schenckii) [µM] | MIC (Candida albicans [3]) [µM] | MIC (Nakaseomyces glabratus) [µM] | MIC (Trichomonas vaginalis [4]) [µM] | MIC (Candida albicans [5]) [µM] | MIC (Candida albicans [6]) [µM] | Ratio (Trichomonas vaginalis [7]) | MIC [8] [µM] | IC50 (HeLa) [mM] | MIC (Candida albicans [9]) [µM] | MIC (Trichomonas vaginalis [10]) [µM] | selectivity ratio [11] | MIC (Cryptococcus neoformans) [µM] |
| --- | --- | --- | --- | --- | --- | --- | --- | --- | --- | --- | --- | --- | --- | --- | --- | --- |
| CN1CCN(C(=S)SC(=S)N(C)C)CC1 | 47.5 (≈ 12.5 µg/mL) | 190 (≈ 50.1 µg/mL) | 12 | 95 (≈ 25 µg/mL) | 190 (≈ 50.1 µg/mL) | 190 (≈ 50.1 µg/mL) | 95 (≈ 25 µg/mL) | 95 (≈ 25 µg/mL) | 95 (≈ 25 µg/mL) | 1.3 - 9.5 | 95 (≈ 25 µg/mL) | 1.22 | 95 (≈ 25 µg/mL) | 47.5 (≈ 12.5 µg/mL) | 26 | 190 (≈ 50.1 µg/mL) |
| CN(C)C(=S)SC(=S)N1CCOCC1 | 100 (≈ 25 µg/mL) | 200 (≈ 50.1 µg/mL) | 10 | 100 (≈ 25 µg/mL) | 25 (≈ 6.26 µg/mL) | 100 (≈ 25 µg/mL) | 400 (≈ 100 µg/mL) | 50 (≈ 12.5 µg/mL) | 50 (≈ 12.5 µg/mL) | – | 100 (≈ 25 µg/mL) | 4 | 200 (≈ 50.1 µg/mL) | 100 (≈ 25 µg/mL) | 40 | 200 (≈ 50.1 µg/mL) |
| CCCCNC(=S)N1CCN(C(=S)SC(=S)N(C)C)CC1 | > 137 | 137 (≈ 49.9 µg/mL) | 20 | 137 (≈ 49.9 µg/mL) | > 137 | > 137 | 137 (≈ 49.9 µg/mL) | > 137 | > 137 | 1.3 - 11.2 | 137 (≈ 49.9 µg/mL) | 2.84 | 137 (≈ 49.9 µg/mL) | 68.5 (≈ 25 µg/mL) | 41 | > 137 |
| CN(C)C(=S)SC(=S)N1CCN(c2cccc(Cl)c2)CC1 | > 139 | 8.66 (≈ 3.12 µg/mL) | 18 | 34.7 (≈ 12.5 µg/mL) | > 139 | > 139 | 278 (≈ 100 µg/mL) | > 139 | 69.3 (≈ 25 µg/mL) | 1.3 - 9.5 | 34.7 (≈ 12.5 µg/mL) | > 5 | 34.7 (≈ 12.5 µg/mL) | 139 (≈ 50 µg/mL) | 36 | 139 (≈ 49.9 µg/mL) |
| CN(C)C(=S)SC(=S)N1CCCC1 | 53.4 (≈ 12.5 µg/mL) | 107 (≈ 25 µg/mL) | 29 | 53.4 (≈ 12.5 µg/mL) | 53.4 (≈ 12.5 µg/mL) | 53.4 (≈ 12.5 µg/mL) | 107 (≈ 25 µg/mL) | 26.7 (≈ 6.26 µg/mL) | 53.4 (≈ 12.5 µg/mL) | 1.5 - 3.8 | 53.4 (≈ 12.5 µg/mL) | 3.09 | 107 (≈ 25 µg/mL) | 26.7 (≈ 6.26 µg/mL) | 115 | 214 (≈ 50.1 µg/mL) |
| CCCCSC(=S)N1CCN(C(=S)SC(=S)N(C)C)CC1 | 32.7 (≈ 12.5 µg/mL) | 8.16 (≈ 3.11 µg/mL) | > 7 | 32.7 (≈ 12.5 µg/mL) | > 131 | 131 (≈ 49.9 µg/mL) | 654 (≈ 250 µg/mL) | 131 (≈ 49.9 µg/mL) | 131 (≈ 49.9 µg/mL) | – | 32.7 (≈ 12.5 µg/mL) | > 5 | 16.3 (≈ 6.23 µg/mL) | 262 (≈ 99.9 µg/mL) | > 19 | 65.3 (≈ 24.9 µg/mL) |
| CN(C)C(=S)SC(=S)N1CCN(C(=S)SCCCC#N)CC1 | > 127 | > 127 | > 39 | 127 (≈ 50 µg/mL) | > 127 | > 127 | 127 (≈ 50 µg/mL) | > 127 | > 127 | 1.3 - 11.2 | 127 (≈ 50 µg/mL) | > 5 | > 127 | 63.6 (≈ 25 µg/mL) | > 79 | > 127 |
| CSC(=S)N1CCN(C(=S)SC(=S)N(C)C)CC1 | > 147 | 36.8 (≈ 12.5 µg/mL) | > 7 | 147 (≈ 49.9 µg/mL) | > 147 | > 147 | 735 (≈ 250 µg/mL) | > 147 | > 147 | – | 147 (≈ 49.9 µg/mL) | > 5 | > 147 | 294 (≈ 99.9 µg/mL) | > 17 | > 147 |
| OC(Cn1cncn1)(Cn1cncn1)c1ccc(F)cc1F [FLUCONAZOLE] | 1.63 (≈ 0.499 µg/mL) | 6.53 (≈ 2 µg/mL) | – | 6.53 (≈ 2 µg/mL) | 3.26 (≈ 0.998 µg/mL) | 13.1 (≈ 4 µg/mL) | – | 0.39 (≈ 0.119 µg/mL) | – | – | > 105 | – | 3.26 (≈ 0.998 µg/mL) | – | – | 6.53 (≈ 2 µg/mL) |
